Activity calls are given as the source filed them. No cut-off for these calls is given here.
What was measured:
[1] = system: Radical scavenging activity; assay: Antioxidant activity assessed as DPPH radical scavenging activity; format: functional; set-up: concentration or dose not given beside the values
[2] = system: THP-1; assay: Antiinflammatory activity in human THP1 cells assessed as inhibition of LPS-induced IL6 release at 10 uM after 24 hrs by ELISA; format: functional; conditions: THP-1, 24 h
Outline: (§1)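 PMA-differentiated THP-1 cells in RPMI 1640 with 10% FBS, penicillin and streptomycin. Test compound in 0.5% DMSO added 30 min at 37 °C before E. coli 0127:B8 LPS, then further incubation at 37 °C. Supernatant TNF-α and IL-6 measured by ELISA. Percent inhibition calculated against control.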

[3] = system: Aspergillus niger; assay: Antimicrobial activity against Aspergillus niger MTCC 1781 at 250 ug/ml after 48 hrs by agar diffusion method; format: functional; conditions: MTCC 1781, 48 h, read-out: IZ
Outline: (§2)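 Agar diffusion on Sabouraud's dextrose agar. Plates were spread with 0.1 mL of fungal spore suspension in sterile distilled water, adjusted to 10⁶ cfu/mL. Duplicate plates were incubated 48 h at 28 °C, and the zone of inhibition was measured in mm.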

[4] = system: THP-1; assay: Cytotoxicity against human THP1 cells assessed as CCK8 […] at 10 uM after 24 hrs […]; format: cell-based; conditions: thp-1, 24 h
Outline: (§3)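 Cytotoxicity was read with CCK-8 in the same wells as the cytokine assay. PMA-differentiated THP-1 cells were exposed to compound in 0.5% DMSO for 30 min at 37 °C, then stimulated with LPS and incubated further at 37 °C.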

[5] = system: Aspergillus flavus; assay: Antimicrobial activity against Aspergillus flavus MTCC 2501 at 250 ug/ml after 48 hrs by agar diffusion method; format: functional; conditions: MTCC 2501, 48 h, read-out: IZ; outline: as §2
[6] = system: Escherichia coli; assay: Antimicrobial activity against Escherichia coli MTCC 1650 at 100 ug/ml after 24 hrs by agar diffusion method; format: functional; conditions: MTCC 1650, 24 h, read-out: IZ
Outline: (§4)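 Agar diffusion on Mueller Hinton agar. Plates were seeded with 0.1 mL of bacterial suspension at 10⁵ cfu/mL in 0.85% sterile saline. Duplicate plates were incubated 24 h at 37 °C, and the zone of inhibition was measured in mm.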

[7] = system: Trichoderma viride; assay: Antimicrobial activity against Trichoderma viride MTCC 167 at 250 ug/ml after 48 hrs by agar diffusion method; format: functional; conditions: MTCC 167, 48 h, read-out: IZ; outline: as §2
[8] = system: Staphylococcus aureus; assay: Antimicrobial activity against Staphylococcus aureus MTCC 96 at 100 ug/ml after 24 hrs by agar diffusion method; format: functional; conditions: MTCC 96, 24 h, read-out: IZ; outline: as §4
[9] = system: Bacillus subtilis; assay: Antimicrobial activity against Bacillus subtilis MTCC 1789 at 100 ug/ml after 24 hrs by agar diffusion method; format: functional; conditions: MTCC 1789, 24 h, read-out: IZ; outline: as §4
[10] = system: THP-1; assay: Antiinflammatory activity in human THP1 cells assessed as inhibition of LPS-induced TNFalpha release at 10 uM after 24 hrs by ELISA; format: functional; conditions: THP-1, 24 h; outline: as §1
[11] = system: Proteus vulgaris; assay: Antimicrobial activity against Proteus vulgaris MTCC 1771 at 100 ug/ml after 24 hrs by agar diffusion method; format: functional; conditions: MTCC 1771, 24 h, read-out: IZ; outline: as §4
[12] = system: Aspergillus niger; assay: Antimicrobial activity against Aspergillus niger MTCC 1781 at 30 ug/ml after 48 hrs by agar diffusion method; format: functional, organism-based
Outline: (§5)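 Fungal spore suspensions in sterile distilled water adjusted to 10⁶ cfu/mL; 0.1 mL spread on Sabouraud's dextrose agar plates. Duplicate plates incubated 48 h at 28 ± 0.2 °C. Activity read as zone of inhibition in mm.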

[13] = system: Trichoderma viride; assay: Antimicrobial activity against Trichoderma viride MTCC 167 at 30 ug/ml after 48 hrs by agar diffusion method; format: functional, organism-based; outline: as §5
[14] = system: Aspergillus flavus; assay: Antimicrobial activity against Aspergillus flavus MTCC 2501 at 30 ug/ml after 48 hrs by agar diffusion method; format: functional, organism-based; outline: as §5
[15] = system: Klebsiella pneumoniae; assay: Antimicrobial activity against Klebsiella pneumoniae NCIM 2957 at 100 ug/ml after 24 hrs by agar diffusion method; format: functional; conditions: for zone of inhibition at 100 µg/mL: NCIM 2957, 24 h, read-out: IZ; outline: as §4
[16] = Cytotoxicity against human THP1 cells assessed as CCK8 […] at 1 uM/mL after 24 hrs […]; format: cell-based; conditions: THP-1 cells; outline: as §3
[17] = system: THP-1; assay: Antiinflammatory activity in human THP1 cells assessed as inhibition of LPS-induced IL6 release at 1 uM/mL after 24 hrs by ELISA; format: functional; conditions: THP-1, 24 h; outline: as §1
[18] = system: THP-1; assay: Antiinflammatory activity in human THP1 cells assessed as inhibition of LPS-induced TNFalpha release at 1 uM/mL after 24 hrs by ELISA; format: functional; conditions: THP-1, 24 h; outline: as §1
[19] = system: Proteus vulgaris; assay: Antimicrobial activity against Proteus vulgaris MTCC 1771 at 10 ug/ml after 24 hrs by agar diffusion method; format: functional; conditions: MTCC 1771, 24 h, read-out: IZ; outline: as §4
[20] = system: Klebsiella pneumoniae; assay: Antimicrobial activity against Klebsiella pneumoniae NCIM 2957 at 10 ug/ml after 24 hrs by agar diffusion method; format: functional; conditions: NCIM 2957, 24 h, read-out: IZ; outline: as §4
[21] = system: Staphylococcus aureus; assay: Antimicrobial activity against Staphylococcus aureus MTCC 96 at 10 ug/ml after 24 hrs by agar diffusion method; format: functional; conditions: MTCC 96, 24 h, read-out: IZ
Outline: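 Mueller Hinton agar seeded with 0.1 mL of bacterial suspension in sterile 0.85% saline at 10⁵ cfu/mL. Duplicate plates incubated 24 h at 37 ± 0.5 °C. Activity read as zone of inhibition in mm.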

## COc1ccc(O)c(C(C)(C)C)c1.COc1ccc(O)cc1C(C)(C)C
[1]
  Activity: 66.8%

## COc1ccc(C(=O)/C=C/c2cn(-c3ccccc3)nc2-c2ccccc2)c(OC)c1
[2]
  inhibition at 10 µM: 64.7%
[3]
  zone of inhibition at 250 µg/mL: 12 mm
[4]
  Activity: 0%
[1]
  Activity: 31.8%
[5]
  zone of inhibition at 250 µg/mL: 15 mm
[6]
  zone of inhibition at 100 µg/mL: 10 mm
[7]
  zone of inhibition at 250 µg/mL: 14 mm
[8]
  zone of inhibition at 100 µg/mL: 8 mm
[9]
  zone of inhibition at 100 µg/mL: 10 mm
[10]
  inhibition at 10 µM: 0%

## COc1ccc(C(=O)/C=C/c2cn(-c3ccccc3)nc2-c2ccc(F)cc2)c(OC)c1
[2]
  inhibition at 10 µM: 0%
[3]
  zone of inhibition at 250 µg/mL: 13 mm
[4]
  Activity: 0%
[1]
  Activity: 26.7%
[5]
  zone of inhibition at 250 µg/mL: 12 mm
[6]
  zone of inhibition at 100 µg/mL: 12 mm
[7]
  zone of inhibition at 250 µg/mL: 14 mm
[8]
  zone of inhibition at 100 µg/mL: 15 mm
[11]
  zone of inhibition at 100 µg/mL: 10 mm
[9]
  zone of inhibition at 100 µg/mL: 14 mm
[10]
  inhibition at 10 µM: 0%

## NYSTATIN
[12]
  inhibition zone (IZ): 11 mm
[13]
  inhibition zone (IZ): 12 mm
[14]
  inhibition zone (IZ): 11 mm

## COc1ccc(C(=O)/C=C/c2cn(-c3ccccc3)nc2-c2ccc(Cl)cc2)c(OC)c1
[2]
  inhibition at 10 µM: 2.71%
[3]
  zone of inhibition at 250 µg/mL: 11 mm
[4]
  Activity: 11.488%
[1]
  Activity: 18.7%
[5]
  zone of inhibition at 250 µg/mL: 10 mm
[6]
  zone of inhibition at 100 µg/mL: 11 mm
[7]
  zone of inhibition at 250 µg/mL: 13 mm
[8]
  zone of inhibition at 100 µg/mL: 11 mm
[11]
  zone of inhibition at 100 µg/mL: 12 mm
[9]
  zone of inhibition at 100 µg/mL: 13 mm
[10]
  inhibition at 10 µM: 1.13%

## COc1ccc(C(=O)/C=C/c2cn(-c3ccccc3)nc2-c2cccc(Cl)c2)c(OC)c1
[2]
  inhibition at 10 µM: 67.5%
[3]
  zone of inhibition at 250 µg/mL: 9 mm
[15]
  inhibition zone (IZ): Active
[4]
  Activity: 0%
[1]
  Activity: 29.7%
[5]
  zone of inhibition at 250 µg/mL: 10 mm
[6]
  zone of inhibition at 100 µg/mL: 9 mm
[7]
  zone of inhibition at 250 µg/mL: 11 mm
[8]
  zone of inhibition at 100 µg/mL: 6 mm
[11]
  zone of inhibition at 100 µg/mL: 8 mm
[9]
  zone of inhibition at 100 µg/mL: 8 mm
[10]
  inhibition at 10 µM: 0%

## COc1ccc(C(=O)/C=C/c2cn(-c3ccccc3)nc2-c2ccccc2Cl)c(OC)c1
[2]
  inhibition at 10 µM: 14.5%
[3]
  zone of inhibition at 250 µg/mL: 11 mm
[4]
  Activity: 0%
[1]
  Activity: 13.8%
[5]
  zone of inhibition at 250 µg/mL: 9 mm
[6]
  zone of inhibition at 100 µg/mL: 12 mm
[7]
  zone of inhibition at 250 µg/mL: 12 mm
[8]
  zone of inhibition at 100 µg/mL: 8 mm
[9]
  zone of inhibition at 100 µg/mL: 7 mm
[10]
  inhibition at 10 µM: 0%

## COc1ccc(C(=O)/C=C/c2cn(-c3ccccc3)nc2-c2ccc(OC)cc2OC)c(OC)c1
[2]
  inhibition at 10 µM: 37.9%
[3]
  zone of inhibition at 250 µg/mL: 12 mm
[15]
  zone of inhibition at 100 µg/mL: 8 mm
[4]
  Activity: 2.5107%
[1]
  Activity: 30.3%
[5]
  zone of inhibition at 250 µg/mL: 13 mm
[6]
  zone of inhibition at 100 µg/mL: 10 mm
[7]
  zone of inhibition at 250 µg/mL: 14 mm
[8]
  zone of inhibition at 100 µg/mL: 7 mm
[9]
  zone of inhibition at 100 µg/mL: 6 mm
[10]
  inhibition at 10 µM: 0%

## COc1ccc(C(=O)/C=C/c2cn(-c3ccccc3)nc2-c2ccc(Br)cc2)c(OC)c1
[2]
  inhibition at 10 µM: 11.3%
[3]
  zone of inhibition at 250 µg/mL: 11 mm
[15]
  zone of inhibition at 100 µg/mL: 10 mm
[4]
  Activity: 0%
[1]
  Activity: 17.2%
[5]
  zone of inhibition at 250 µg/mL: 13 mm
[6]
  zone of inhibition at 100 µg/mL: 9 mm
[7]
  zone of inhibition at 250 µg/mL: 13 mm
[8]
  zone of inhibition at 100 µg/mL: 8 mm
[9]
  zone of inhibition at 100 µg/mL: 7 mm
[10]
  inhibition at 10 µM: 1.81%

## C[C@@H]1C[C@H]2[C@@H]3CCC4=CC(=O)C=C[C@]4(C)[C@@]3(F)[C@@H](O)C[C@]2(C)[C@@]1(O)C(=O)CO [DEXAMETHASONE]
[16]
  inhibition at 24 h, 1 µM: 0%
[17]
  inhibition at 1 µM: 90%
[18]
  inhibition at 1 µM: 69%

## COc1ccc(-c2nn(-c3ccccc3)cc2/C=C/C(=O)c2ccc(OC)cc2OC)cc1
[2]
  inhibition at 10 µM: 38.2%
[3]
  zone of inhibition at 250 µg/mL: 15 mm
[15]
  inhibition zone (IZ): Active
[4]
  Activity: 0%
[1]
  Activity: 34.6%
[5]
  zone of inhibition at 250 µg/mL: 14 mm
[6]
  zone of inhibition at 100 µg/mL: 8 mm
[7]
  zone of inhibition at 250 µg/mL: 16 mm
[8]
  zone of inhibition at 100 µg/mL: 11 mm
[11]
  zone of inhibition at 100 µg/mL: 7 mm
[9]
  zone of inhibition at 100 µg/mL: 10 mm
[10]
  inhibition at 10 µM: 0%

## COc1ccc(C(=O)/C=C/c2cn(-c3ccccc3)nc2-c2ccc(Cl)cc2Cl)c(OC)c1
[2]
  inhibition at 10 µM: 40.8%
[3]
  zone of inhibition at 250 µg/mL: 8 mm
[4]
  Activity: 0%
[1]
  Activity: 18.2%
[5]
  zone of inhibition at 250 µg/mL: 10 mm
[6]
  zone of inhibition at 100 µg/mL: 11 mm
[7]
  zone of inhibition at 250 µg/mL: 10 mm
[8]
  zone of inhibition at 100 µg/mL: 10 mm
[9]
  zone of inhibition at 100 µg/mL: 9 mm
[10]
  inhibition at 10 µM: 0%

## COc1ccc(C(=O)/C=C/c2cn(-c3ccccc3)nc2-c2ccc(C)cc2)c(OC)c1
[2]
  inhibition at 10 µM: 0%
[3]
  zone of inhibition at 250 µg/mL: 14 mm
[15]
  zone of inhibition at 100 µg/mL: 12 mm
[4]
  Activity: 0%
[1]
  Activity: 13.5%
[5]
  zone of inhibition at 250 µg/mL: 12 mm
[6]
  zone of inhibition at 100 µg/mL: 11 mm
[7]
  zone of inhibition at 250 µg/mL: 15 mm
[8]
  zone of inhibition at 100 µg/mL: 9 mm
[9]
  zone of inhibition at 100 µg/mL: 8 mm
[10]
  inhibition at 10 µM: 0%

## CN(C)[C@@H]1C(O)=C(C(N)=O)C(=O)[C@@]2(O)C(O)=C3C(=O)c4c(O)cccc4[C@@](C)(O)[C@H]3C[C@@H]12 [TETRACYCLINE]
[19]
  zone of inhibition at 10 µg/mL: 20 mm
[20]
  zone of inhibition at 10 µg/mL: 32 mm
[21]
  zone of inhibition at 10 µg/mL: 17 mm

— ChEMBL document CHEMBL1153097, “Synthesis and biological evaluation of a novel series of pyrazole chalcones as anti-inflammatory, antioxidant and antimicrobial agents” (Bioorg Med Chem, 2009)
